# Source: ChEMBL document CHEMBL2062503, “Potent and Selective Inhibitors of CK2 Kinase Identified through Structure-Guided Hybridization” (ACS Med Chem Lett, 2012)
# Active and inactive are the calls of the source. The rule behind the calls is not given here.
# Legend:
# [1] = Aqueous solubility of the compound; format: physicochemical; conditions: buffer
# Procedure, shortened: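 Solubility was determined in aqueous medium at pH 7.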
# [2] = Fraction unbound in human plasma; format: ADME, cell-free
# SW480 = test: Antiproliferative activity against human SW480 cells by alamar blue assay; format: functional
# Procedure, shortened: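 SW480 proliferation was measured with the Alamar Blue read-out, and GI50 is reported in μM.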
# MDR1 [3] = test: Apparent permeability from apical to basolateral side in pig LLC-PK1 cells expressing MDR1; format: ADME, cell-based, Sus scrofa
# [4] = target: T1, Casein kinase II subunit alpha (Homo sapiens, UniProt P68400); test: Inhibition of full length N-terminus His-tagged human CK2alpha expressed in insect Sf21 cells using BODIPY-FL-RRRDDDSDDD-CONH2 as substrate after 20 mins
# [5] = Lipophilicity, log D of the compound; format: physicochemical; conditions: octanol/water
# [6] = Intrinsic clearance in rat liver microsomes; format: ADME, Microsome; conditions: read-out: CLH
# [7] = target: Glycogen synthase kinase-3 beta (Homo sapiens, UniProt P49841); test: Inhibition of GSK3beta
# [8] = target: Homeodomain-interacting protein kinase 2 (Homo sapiens, UniProt Q9H2X6); test: Inhibition of HipK2
# [9] = target: Cyclin-dependent kinase 2 (Homo sapiens, UniProt P24941); test: Inhibition of CDK2
# [10] = target: T1, Casein kinase II subunit alpha; test: Inhibition of CK2alpha in human HCT116 cells assessed as decrease in AKT phosphorylation at S129 residue after 3 to 24 hrs
# HCT-116 [11] = test: Growth inhibition of human HCT116 cells after 72 hrs by alamar blue assay; format: functional; conditions: HCT-116, 72 h
# Procedure, shortened: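 HCT-116 proliferation was read out by Alamar Blue. GI50 is reported in μM as the mean of at least three experiments.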
# Cytochrome P450 1A2 = target: T2, Cytochrome P450 1A2 (Homo sapiens, UniProt P05177); test: Inhibition of CYP1A2; format: ADME
# T2 sequence (P05177 whole entry): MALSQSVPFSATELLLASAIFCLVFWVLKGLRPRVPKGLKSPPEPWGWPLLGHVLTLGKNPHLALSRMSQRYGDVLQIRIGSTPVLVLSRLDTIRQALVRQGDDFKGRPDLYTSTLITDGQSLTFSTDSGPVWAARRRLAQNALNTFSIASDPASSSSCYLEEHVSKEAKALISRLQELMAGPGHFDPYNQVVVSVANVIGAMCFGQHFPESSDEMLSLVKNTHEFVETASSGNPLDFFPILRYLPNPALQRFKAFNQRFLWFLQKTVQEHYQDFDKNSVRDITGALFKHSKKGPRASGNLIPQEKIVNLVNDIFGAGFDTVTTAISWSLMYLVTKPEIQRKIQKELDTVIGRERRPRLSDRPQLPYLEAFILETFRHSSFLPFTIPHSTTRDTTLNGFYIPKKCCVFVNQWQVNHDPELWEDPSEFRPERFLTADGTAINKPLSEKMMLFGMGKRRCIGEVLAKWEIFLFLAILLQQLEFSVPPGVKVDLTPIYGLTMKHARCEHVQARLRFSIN
# [12] = target: Voltage-gated inwardly rectifying potassium channel KCNH2 (Homo sapiens, UniProt Q12809); test: Inhibition of human Erg
# [13] = AUC in rat at 10 mg/kg, po; format: ADME, organism-based; set-up: dose 10 mg/kg, route oral; conditions: plasma
# Procedure, shortened: (§1)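 Rats received one oral dose of 10 mg/kg, and pharmacokinetic parameters were derived from that single administration.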
# HCT-116 [14] = test: Induction of apoptosis in human HCT116 cells assessed as caspase activation; format: functional, cell-based
# [15] = Oral bioavailability in rat at 10 mg/kg; format: ADME, organism-based; conditions: in vivo; procedure, shortened: as §1
# [16] = Clearance in rat at 10 mg/kg, po; format: ADME, organism-based; set-up: dose 10 mg/kg, route oral; conditions: in vivo; procedure, shortened: as §1
# MDR1 [17] = test: Apparent permeability from apical to basolateral side in MDCK cells expressing MDR1; format: ADME, cell-based, Canis lupus familiaris; conditions: dog
# Sequence of Glycogen synthase kinase-3 beta (P49841 whole entry): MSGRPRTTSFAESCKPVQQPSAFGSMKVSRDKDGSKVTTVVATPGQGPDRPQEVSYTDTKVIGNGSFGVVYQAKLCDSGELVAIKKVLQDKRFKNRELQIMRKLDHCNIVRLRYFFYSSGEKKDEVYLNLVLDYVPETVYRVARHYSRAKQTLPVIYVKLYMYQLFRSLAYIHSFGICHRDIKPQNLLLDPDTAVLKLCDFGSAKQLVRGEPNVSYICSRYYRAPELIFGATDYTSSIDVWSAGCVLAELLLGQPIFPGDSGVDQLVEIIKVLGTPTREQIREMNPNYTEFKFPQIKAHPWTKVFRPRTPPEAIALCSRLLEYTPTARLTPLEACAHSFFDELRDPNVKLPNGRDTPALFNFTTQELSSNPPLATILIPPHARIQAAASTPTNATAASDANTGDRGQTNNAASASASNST
# Sequence of Homeodomain-interacting protein kinase 2 (Q9H2X6 whole entry): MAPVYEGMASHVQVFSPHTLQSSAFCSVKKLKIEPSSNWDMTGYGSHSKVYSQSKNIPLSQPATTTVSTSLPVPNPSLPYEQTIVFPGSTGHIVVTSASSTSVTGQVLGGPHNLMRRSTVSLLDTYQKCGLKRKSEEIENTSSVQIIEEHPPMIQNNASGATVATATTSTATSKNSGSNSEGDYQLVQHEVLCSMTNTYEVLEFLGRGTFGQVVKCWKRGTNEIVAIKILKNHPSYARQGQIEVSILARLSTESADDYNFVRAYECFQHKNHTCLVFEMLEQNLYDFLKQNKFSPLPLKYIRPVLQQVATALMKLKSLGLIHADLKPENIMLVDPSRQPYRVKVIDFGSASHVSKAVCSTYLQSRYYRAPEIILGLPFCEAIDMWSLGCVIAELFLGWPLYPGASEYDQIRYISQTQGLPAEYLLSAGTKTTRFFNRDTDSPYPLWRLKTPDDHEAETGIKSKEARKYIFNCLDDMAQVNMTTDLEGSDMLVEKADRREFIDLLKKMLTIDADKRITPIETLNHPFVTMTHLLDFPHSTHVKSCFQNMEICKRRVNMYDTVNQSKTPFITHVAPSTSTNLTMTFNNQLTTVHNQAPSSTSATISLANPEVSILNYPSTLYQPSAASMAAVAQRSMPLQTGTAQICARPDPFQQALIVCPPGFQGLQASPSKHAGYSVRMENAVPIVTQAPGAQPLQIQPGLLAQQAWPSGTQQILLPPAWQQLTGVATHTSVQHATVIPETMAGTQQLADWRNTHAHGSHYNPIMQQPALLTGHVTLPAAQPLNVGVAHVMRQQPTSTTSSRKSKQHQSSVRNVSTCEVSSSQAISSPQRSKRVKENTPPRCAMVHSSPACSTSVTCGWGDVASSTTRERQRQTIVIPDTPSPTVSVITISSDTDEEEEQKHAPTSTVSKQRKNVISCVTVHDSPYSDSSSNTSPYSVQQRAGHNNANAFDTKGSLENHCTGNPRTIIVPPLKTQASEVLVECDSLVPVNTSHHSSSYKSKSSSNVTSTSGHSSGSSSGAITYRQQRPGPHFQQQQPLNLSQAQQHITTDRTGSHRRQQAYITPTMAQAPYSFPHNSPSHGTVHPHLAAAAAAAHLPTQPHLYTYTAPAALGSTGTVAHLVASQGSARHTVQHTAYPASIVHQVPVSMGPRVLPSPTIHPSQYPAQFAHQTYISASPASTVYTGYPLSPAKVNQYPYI
# Sequence of Voltage-gated inwardly rectifying potassium channel KCNH2 (Q12809 whole entry): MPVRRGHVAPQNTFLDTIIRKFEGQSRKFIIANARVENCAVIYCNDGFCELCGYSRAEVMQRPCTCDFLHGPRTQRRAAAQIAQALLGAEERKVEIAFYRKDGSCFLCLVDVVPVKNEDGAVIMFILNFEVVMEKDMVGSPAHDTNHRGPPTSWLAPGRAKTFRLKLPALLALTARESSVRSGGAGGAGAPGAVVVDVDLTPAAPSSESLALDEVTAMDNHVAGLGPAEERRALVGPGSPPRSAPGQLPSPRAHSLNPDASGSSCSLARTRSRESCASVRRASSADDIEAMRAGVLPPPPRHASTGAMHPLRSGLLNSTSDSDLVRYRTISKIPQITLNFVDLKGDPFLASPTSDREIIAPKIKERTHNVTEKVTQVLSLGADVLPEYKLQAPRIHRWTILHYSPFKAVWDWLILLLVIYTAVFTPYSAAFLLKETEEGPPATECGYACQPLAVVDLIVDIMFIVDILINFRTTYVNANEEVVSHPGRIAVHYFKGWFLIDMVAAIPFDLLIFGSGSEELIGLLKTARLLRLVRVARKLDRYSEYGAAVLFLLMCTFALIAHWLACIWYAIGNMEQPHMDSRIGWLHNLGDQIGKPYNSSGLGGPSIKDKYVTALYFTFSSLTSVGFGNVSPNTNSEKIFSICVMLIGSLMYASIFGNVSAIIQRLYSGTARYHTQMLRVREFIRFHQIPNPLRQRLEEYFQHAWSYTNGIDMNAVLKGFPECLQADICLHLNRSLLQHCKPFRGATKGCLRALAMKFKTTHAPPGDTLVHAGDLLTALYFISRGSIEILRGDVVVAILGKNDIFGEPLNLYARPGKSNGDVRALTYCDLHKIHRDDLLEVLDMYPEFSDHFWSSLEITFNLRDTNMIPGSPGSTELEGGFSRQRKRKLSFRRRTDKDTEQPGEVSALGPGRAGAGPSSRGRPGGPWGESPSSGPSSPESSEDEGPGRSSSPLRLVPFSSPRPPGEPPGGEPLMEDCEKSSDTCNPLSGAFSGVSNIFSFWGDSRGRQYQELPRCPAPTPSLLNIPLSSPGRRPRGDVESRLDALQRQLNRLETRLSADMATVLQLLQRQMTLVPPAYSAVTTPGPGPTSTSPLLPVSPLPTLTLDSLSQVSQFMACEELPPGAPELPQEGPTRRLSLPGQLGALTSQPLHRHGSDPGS
# T1 sequence (P68400 whole entry): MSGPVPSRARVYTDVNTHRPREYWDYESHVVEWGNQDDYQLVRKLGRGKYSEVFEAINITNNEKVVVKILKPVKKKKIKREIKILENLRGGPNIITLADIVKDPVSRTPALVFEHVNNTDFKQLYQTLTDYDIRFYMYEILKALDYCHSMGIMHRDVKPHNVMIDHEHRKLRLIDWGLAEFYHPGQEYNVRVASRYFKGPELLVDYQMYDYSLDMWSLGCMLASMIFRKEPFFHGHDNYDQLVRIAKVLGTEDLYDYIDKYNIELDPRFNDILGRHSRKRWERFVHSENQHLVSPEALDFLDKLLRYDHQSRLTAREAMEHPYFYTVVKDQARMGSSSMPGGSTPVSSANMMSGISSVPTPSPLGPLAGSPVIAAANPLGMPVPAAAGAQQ
Structure (SMILES),solubility [1],fraction unbound [2],GI50 (SW480),logD [5],GI50 (HCT-116 [11]),other results
CC(=O)Nc1ccc2ccn(-c3cc(NCCN4CCOCC4)n4ncc(C#N)c4n3)c2c1,2 µM,0.11,> 30 µM,–,–,Papp A→B (MDR1 [3]): ≤ 50 nm/s
CC(=O)N(C)c1ccc2ccn(-c3cc(NC4CC4)n4ncc(C#N)c4n3)c2c1,< 1 µM,–,–,2.9,–,IC50 [4]: 0.011 µM; CLint scaled [6]: 6 L/h/kg; IC50 [7]: 1.4 µM; IC50 [8]: < 0.003 µM; IC50 [9]: > 30 µM; IC50 [10]: 0.034 µM
CC(=O)Nc1ccc2[nH]cc(-c3cc(NC4CC4)n4ncc(C#N)c4n3)c2c1,–,–,0.7 µM,–,0.7 µM,IC50 [4]: 0.005 µM; IC50 [7]: 0.25 µM; IC50 [8]: < 0.003 µM; IC50 [9]: 14 µM; IC50 [10]: 0.077 µM
CC(=O)Nc1ccc2ccn(-c3cc(NCCCN(C)C)n4ncc(C#N)c4n3)c2c1,750 µM,0.1,25 µM,1.6,–,IC50 [4]: 0.03 µM; IC50 [7]: 2.6 µM; IC50 [8]: 0.06 µM; IC50 [9]: > 30 µM; IC50 [10]: 1.2 µM
CC(=O)Nc1ccc2ccn(-c3cc(NCCCCO)n4ncc(C#N)c4n3)c2c1,8 µM,0.041,–,2.6,2.8 µM,–
CC(=O)Nc1cnc2ccn(-c3cc(NC4CC4)n4ncc(C#N)c4n3)c2c1,–,–,2.1 µM,–,3 µM,IC50 [4]: < 0.003 µM; IC50 (Cytochrome P450 1A2): > 20 µM; IC50 [7]: 1 µM; IC50 [8]: 0.02 µM; IC50 [9]: > 30 µM
CC(=O)Nc1ccc2c(c1)N(c1cc(NC3CC3)n3ncc(C#N)c3n1)CC2,–,–,0.73 µM,–,0.53 µM,IC50 [12]: > 33 µM
CC(=O)Nc1ccc2c(c1)c(-c1cc(NC3CC3)n3ncc(C#N)c3n1)cn2CCC(=O)O,–,–,–,–,–,IC50 [7]: 6 µM; IC50 [8]: 0.57 µM; IC50 [9]: > 30 µM
CC(=O)Nc1ccc2ccn(-c3cc(NCCN4CCCC4)n4ncc(C#N)c4n3)c2c1,15 µM,0.056,–,2.2,–,–
CC(=O)Nc1ccc2cnn(-c3cc(NC4CC4)n4ncc(C#N)c4n3)c2c1,–,–,5 µM,–,3.7 µM,IC50 [4]: 0.026 µM; IC50 [12]: > 33 µM; IC50 [7]: 0.7 µM; IC50 [8]: 0.05 µM; IC50 [9]: > 30 µM
CC(=O)Nc1ccc2c(c1)c(-c1cc(NC3CC3)n3ncc(C#N)c3n1)cn2CCCO,–,–,3.2 µM,–,2.3 µM,–
CC(=O)Nc1cc2c(ccn2-c2cc(NC3CC3)n3ncc(C#N)c3n2)cc1C,–,–,–,–,> 30 µM,–
COc1ccc(-c2cc(Nc3ccn(C)n3)n3ncc(C#N)c3n2)cc1,–,–,–,–,4.5 µM,–
COc1ccc(-c2cc(NC3CC3)n3ncc(C#N)c3n2)cc1,–,–,–,–,14 µM,–
N#Cc1cnn2c(N)cc(-c3ccccc3)nc12,–,–,–,–,> 30 µM,–
CC(=O)Nc1ccc2ccn(-c3cc(NCCCN4CCCC4)n4ncc(C#N)c4n3)c2c1,> 1000 µM,0.067,13 µM,1.8,–,Papp A→B (MDR1 [3]): ≤ 50 nm/s; AUC [13]: 65 nM·h
COC(=O)CCn1cc(-c2cc(NC3CC3)n3ncc(C#N)c3n2)c2cc(NC(C)=O)ccc21,–,–,6.6 µM,–,–,–
COc1ccncc1-c1cc(NC2CC2)n2ncc(C#N)c2n1,–,–,15 µM,–,16 µM,–
CC(=O)Nc1ccc2ccn(-c3cc(NC4CC4)n4ncc(C#N)c4n3)c2c1,< 10 µM,< 0.01,1 µM,3.3,0.53 µM,Activity (HCT-116 [14]): Active; bioavailability [15]: 5%; CL/F [16]: 0.6 L/h/kg; IC50 [12]: 8.6 µM; IC50 (Cytochrome P450 1A2): 0.1 µM; Papp A→B (MDR1 [17]): 220 nm/s; IC50 [7]: 0.13 µM; IC50 [8]: 0.03 µM; IC50 [9]: 26 µM
CS(=O)(=O)Cc1ccc2ccn(-c3cc(NC4CC4)n4ncc(C#N)c4n3)c2c1,< 1 µM,0.018,–,2.5,16.4 µM,–
N#Cc1cnn2c(N)cc(-c3cccs3)nc12,–,–,–,–,> 30 µM,–
CC(=O)Nc1ccc2ccn(-c3cc(NC4COC4)n4ncc(C#N)c4n3)c2c1,1 µM,0.124,2.5 µM,2.2,2.2 µM,–
CC(=O)Nc1ccc2c(c1)c(-c1cc(NC3CC3)n3ncc(C#N)c3n1)cn2CCO,–,–,4.5 µM,–,2.7 µM,–
CC(=O)Nc1ccc2c(c1)c(-c1cc(NC3CC3)n3ncc(C#N)c3n1)cn2C,–,–,1.1 µM,–,0.7 µM,–
N#Cc1cnn2c(NC3CC3)cc(-n3ccc4ccc(CO)cc43)nc12,< 1 µM,0.019,–,3.1,10.1 µM,–
CC(=O)Nc1ccc2ccn(-c3cc(Nc4ccn(C)n4)n4ncc(C#N)c4n3)c2c1,–,–,0.56 µM,–,0.46 µM,–
